Measurements from ChEMBL document CHEMBL4396879, “Conjugation of Short Peptides to Dibenzodiazepinone-Type Muscarinic Acetylcholine Receptor Ligands Determines M2R Selectivity” (J Med Chem, 2019).

Legend:
Format in all cases: cell-based
[1] = molecular target: Muscarinic acetylcholine receptors; M2 & M3 (Homo sapiens) (UniProt P20309+P08172); test: Selectivity ratio of Ki for human muscarinic M3 receptor expressed in CHO-K9 cells to Ki for human muscarinic M2 receptor expressed in CHO-K9 cells
In short: (§1)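 Ratio of mean Ki values. Each Ki came from an individual [3H]NMS competition experiment at the given CHO-hMxR subtype, converting IC50 to Ki by Cheng-Prusoff before averaging.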

[2] = molecular target: Muscarinic acetylcholine receptor M2 and M5 (Homo sapiens) (UniProt P08172+P08912); test: Selectivity ratio of Ki for human muscarinic M5 receptor expressed in CHO-K9 cells to Ki for human muscarinic M2 receptor expressed in CHO-K9 cells; in short: as §1
[3] = molecular target: T1, Muscarinic acetylcholine receptor M2 (Homo sapiens, UniProt P08172); test: Displacement of [3H]-NMS from human muscarinic M2 receptor expressed in CHO-K9 cells after 3 hrs by microbeta2 scintillation counting method
T1 sequence (P08172 whole entry): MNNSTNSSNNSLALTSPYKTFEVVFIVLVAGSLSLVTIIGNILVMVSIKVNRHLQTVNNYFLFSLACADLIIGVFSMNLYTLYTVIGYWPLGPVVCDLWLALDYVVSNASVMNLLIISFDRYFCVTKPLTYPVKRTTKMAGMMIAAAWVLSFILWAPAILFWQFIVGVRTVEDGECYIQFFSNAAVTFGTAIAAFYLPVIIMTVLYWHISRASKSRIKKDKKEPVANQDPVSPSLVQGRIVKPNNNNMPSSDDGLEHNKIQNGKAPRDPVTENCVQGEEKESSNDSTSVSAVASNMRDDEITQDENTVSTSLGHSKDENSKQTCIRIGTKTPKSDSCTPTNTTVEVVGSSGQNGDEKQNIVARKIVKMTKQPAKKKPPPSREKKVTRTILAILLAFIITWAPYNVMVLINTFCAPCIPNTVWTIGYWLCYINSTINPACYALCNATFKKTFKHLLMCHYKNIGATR
In short: (§2)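 [3H]NMS competition binding on intact CHO-hMxR cells in L15 medium with 1% BSA, 3 h at 22 ± 1 °C with gentle shaking. [3H]NMS was 0.2 nM (M1, M2, M3), 0.1 nM (M4) or 0.3 nM (M5). […] Cells were lysed in urea/acetic acid/Triton and counted by liquid scintillation. Ki from Cheng-Prusoff. Triplicates, ≥3 experiments.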

[4] = molecular target: T2, Muscarinic acetylcholine receptor M5 (Homo sapiens, UniProt P08912); test: Displacement of [3H]-NMS from human muscarinic M5 receptor expressed in CHO-K9 cells after 3 hrs by microbeta2 scintillation counting method; in short: as §2
T2 sequence (P08912 whole entry): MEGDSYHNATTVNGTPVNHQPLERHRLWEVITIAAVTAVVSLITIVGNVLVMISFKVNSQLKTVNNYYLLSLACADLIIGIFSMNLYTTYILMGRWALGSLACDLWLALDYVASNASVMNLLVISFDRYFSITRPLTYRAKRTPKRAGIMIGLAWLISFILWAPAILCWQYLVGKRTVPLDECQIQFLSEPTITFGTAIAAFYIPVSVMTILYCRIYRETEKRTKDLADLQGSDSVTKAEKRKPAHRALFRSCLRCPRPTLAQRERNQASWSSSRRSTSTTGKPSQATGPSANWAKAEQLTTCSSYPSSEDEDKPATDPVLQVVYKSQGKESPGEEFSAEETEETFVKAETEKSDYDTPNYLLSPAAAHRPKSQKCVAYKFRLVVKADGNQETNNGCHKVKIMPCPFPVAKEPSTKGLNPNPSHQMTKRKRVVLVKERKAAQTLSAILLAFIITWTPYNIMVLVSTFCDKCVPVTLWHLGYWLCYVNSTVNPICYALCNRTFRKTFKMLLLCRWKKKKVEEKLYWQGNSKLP

[5] = molecular target: Muscarinic acetylcholine receptor M2 and M4 (Homo sapiens) (UniProt P08173+P08172); test: Selectivity ratio of Ki for human muscarinic M4 receptor expressed in CHO-K9 cells to Ki for human muscarinic M2 receptor expressed in CHO-K9 cells; in short: as §1
[6] = molecular target: Muscarinic acetylcholine receptor M3 (Homo sapiens, UniProt P20309); test: Displacement of [3H]-NMS from human muscarinic M3 receptor expressed in CHO-K9 cells after 3 hrs by microbeta2 scintillation counting method; in short: as §2
[7] = molecular target: Muscarinic acetylcholine receptors; M1 & M2 (Homo sapiens) (UniProt P11229+P08172); test: Selectivity ratio of Ki for human muscarinic M1 receptor expressed in CHO-K9 cells to Ki for human muscarinic M2 receptor expressed in CHO-K9 cells; in short: as §1
[8] = molecular target: T3, Muscarinic acetylcholine receptor M4 (Homo sapiens, UniProt P08173); test: Displacement of [3H]-NMS from human muscarinic M4 receptor expressed in CHO-K9 cells after 3 hrs by microbeta2 scintillation counting method; in short: as §2
T3 sequence (P08173 whole entry): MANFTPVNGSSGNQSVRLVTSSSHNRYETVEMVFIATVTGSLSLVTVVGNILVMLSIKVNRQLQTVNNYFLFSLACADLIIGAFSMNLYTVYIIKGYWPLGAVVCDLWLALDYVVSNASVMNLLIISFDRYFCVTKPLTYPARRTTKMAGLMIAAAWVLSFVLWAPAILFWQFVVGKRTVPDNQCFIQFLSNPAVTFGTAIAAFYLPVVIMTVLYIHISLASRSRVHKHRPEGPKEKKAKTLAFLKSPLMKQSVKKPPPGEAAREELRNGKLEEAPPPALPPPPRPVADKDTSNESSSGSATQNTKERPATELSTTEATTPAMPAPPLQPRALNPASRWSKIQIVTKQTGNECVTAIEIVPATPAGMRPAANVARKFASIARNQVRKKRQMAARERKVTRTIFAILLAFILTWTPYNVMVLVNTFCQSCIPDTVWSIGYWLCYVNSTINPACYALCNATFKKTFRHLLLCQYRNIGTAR

[9] = molecular target: T4, Muscarinic acetylcholine receptor M1 (Homo sapiens, UniProt P11229); test: Displacement of [3H]-NMS from human muscarinic M1 receptor expressed in CHO-K9 cells after 3 hrs by microbeta2 scintillation counting method; in short: as §2
T4 sequence (P11229 whole entry): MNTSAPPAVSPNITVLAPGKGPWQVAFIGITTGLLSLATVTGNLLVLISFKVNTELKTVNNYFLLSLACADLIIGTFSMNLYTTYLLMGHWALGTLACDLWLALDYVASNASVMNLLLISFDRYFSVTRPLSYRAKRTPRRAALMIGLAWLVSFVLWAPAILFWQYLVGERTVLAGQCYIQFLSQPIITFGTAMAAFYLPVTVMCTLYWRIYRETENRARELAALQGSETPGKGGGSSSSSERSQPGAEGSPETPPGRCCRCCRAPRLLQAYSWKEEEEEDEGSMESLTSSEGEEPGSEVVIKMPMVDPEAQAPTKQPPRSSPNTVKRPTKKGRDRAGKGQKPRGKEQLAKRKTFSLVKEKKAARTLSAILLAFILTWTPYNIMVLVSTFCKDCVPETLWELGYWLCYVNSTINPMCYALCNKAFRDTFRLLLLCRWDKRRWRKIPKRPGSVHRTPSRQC

Muscarinic acetylcholine receptors; M2 & M3 (Homo sapiens), sequence (P20309 whole entry, looked up, one chain of several): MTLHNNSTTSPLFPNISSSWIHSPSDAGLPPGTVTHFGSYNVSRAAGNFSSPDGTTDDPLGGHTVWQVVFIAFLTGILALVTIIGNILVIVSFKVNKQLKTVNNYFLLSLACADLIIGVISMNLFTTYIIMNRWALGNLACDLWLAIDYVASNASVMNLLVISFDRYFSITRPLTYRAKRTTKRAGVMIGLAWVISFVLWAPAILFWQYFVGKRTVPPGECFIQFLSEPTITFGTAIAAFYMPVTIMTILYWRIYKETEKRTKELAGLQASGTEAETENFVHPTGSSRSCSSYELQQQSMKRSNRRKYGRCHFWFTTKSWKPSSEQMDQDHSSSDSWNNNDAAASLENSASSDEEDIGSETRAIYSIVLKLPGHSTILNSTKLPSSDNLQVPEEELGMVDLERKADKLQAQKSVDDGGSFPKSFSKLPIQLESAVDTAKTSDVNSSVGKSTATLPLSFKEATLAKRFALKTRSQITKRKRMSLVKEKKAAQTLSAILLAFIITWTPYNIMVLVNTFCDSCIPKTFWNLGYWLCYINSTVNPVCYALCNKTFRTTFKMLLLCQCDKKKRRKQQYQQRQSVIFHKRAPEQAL
Muscarinic acetylcholine receptor M3, sequence (P20309 whole entry): as the sequence (P20309 whole entry, looked up, one chain of several) above

Ratio Ki [1] | Ratio Ki [2] | Ki [3] [nM] | Ki [4] [nM] | Ratio Ki [5] | Ki [6] [nM] | Ratio Ki [7] | Ki [8] [nM] | Ki [9] [nM] | Structure (SMILES)
800 | 1900 | 0.0631 | 112 | 37 | 49 | 20 | 2.04 | 1.23 | CC(=O)N[C@@H](CCCCN)C(=O)N[C@@H](CCCNC(=N)N)C(=O)NCCN1CCN(CCCCC2CCN(CC(=O)N3c4ccccc4NC(=O)c4ccccc43)CC2)CC1
> 27 | 4.9 | 309 | 1510 | 3.6 | > 10000 | 3.4 | 1070 | 1050 | CC(=O)N[C@@H](CCC(N)=O)C(=O)N[C@@H](CC(C)C)C(=O)NCCCCC1CCN(CC(=O)N2c3ccccc3NC(=O)c3ccccc32)CC1
370 | 1100 | 0.427 | 457 | 7.5 | 155 | 7.5 | 2.45 | 3.16 | CC(=O)N[C@@H](C)C(=O)N[C@@H](C)C(=O)NCCN1CCN(CCCCC2CCN(CC(=O)N3c4ccccc4NC(=O)c4ccccc43)CC2)CC1
350 | 56 | 7.76 | 427 | 12 | 2690 | 15 | 89.1 | 115 | CC(=O)N[C@@H](CCCCN)C(=O)N[C@@H](C)C(=O)N[C@@H](CCCNC(=N)N)C(=O)NCCCCC1CCN(CC(=O)N2c3ccccc3NC(=O)c3ccccc32)CC1
180 | 49 | 4.17 | 200 | 6.9 | 646 | 8.2 | 27.5 | 32.4 | CC(=O)N[C@@H](CCCCN)C(=O)N[C@@H](CCCNC(=N)N)C(=O)NCC(=O)NCCCCC1CCN(CC(=O)N2c3ccccc3NC(=O)c3ccccc32)CC1
46 | 1.8 | 33.1 | 58.9 | 2.8 | 1580 | 5 | 93.3 | 155 | CC(=O)N[C@@H](Cc1c[nH]c2ccccc12)C(=O)N[C@@H](Cc1ccc(O)cc1)C(=O)NCCCCC1CCN(CC(=O)N2c3ccccc3NC(=O)c3ccccc32)CC1
440 | 710 | 0.355 | 240 | 11 | 151 | 8.4 | 3.55 | 2.95 | CC(=O)N[C@@H](CCC(N)=O)C(=O)N[C@@H](C)C(=O)N[C@@H](CC(C)C)C(=O)NCCN1CCN(CCCCC2CCN(CC(=O)N3c4ccccc4NC(=O)c4ccccc43)CC2)CC1
160 | 53 | 4.27 | 224 | 5.8 | 661 | 14 | 23.4 | 58.9 | CC(=O)N[C@@H](CCCCN)C(=O)N[C@@H](C)C(=O)N[C@@H](Cc1ccc(O)cc1)C(=O)NCCCCC1CCN(CC(=O)N2c3ccccc3NC(=O)c3ccccc32)CC1
400 | 39 | 12 | 501 | 17 | 5500 | 6.5 | 257 | 95.5 | CC(=O)N[C@@H](CCCNC(=N)N)C(=O)N[C@@H](CCCCN)C(=O)NCCCCC1CCN(CC(=O)N2c3ccccc3NC(=O)c3ccccc32)CC1
78 | 300 |  |  | 7.4 |  | 7.6 |  |  | CCC(=O)NCc1cc(C(=O)NCCN2CCC(N3CCC(n4c(=O)[nH]c5ccccc54)CC3)CC2)cc(C(=O)NCCN2CCN(CCCCC3CCN(CC(=O)N4c5ccccc5NC(=O)c5ccccc54)CC3)CC2)c1
79 | 220 | 0.148 | 38.9 | 7 | 13.5 | 6.3 | 1.07 | 0.871 | CC(=O)N[C@@H](Cc1c[nH]c2ccccc12)C(=O)N[C@@H](Cc1ccc(O)cc1)C(=O)NCCN1CCN(CCCCC2CCN(CC(=O)N3c4ccccc4NC(=O)c4ccccc43)CC2)CC1
59 | 62 | 22.9 | 1350 | 3.7 | 1380 | 14 | 79.4 | 302 | CC(=O)N[C@@H](C)C(=O)N[C@@H](C)C(=O)NCCCCC1CCN(CC(=O)N2c3ccccc3NC(=O)c3ccccc32)CC1
56 | 6.2 | 20 | 120 | 1.9 | 1150 | 4.7 | 37.2 | 93.3 | CC(=O)N[C@@H](Cc1c[nH]c2ccccc12)C(=O)N[C@@H](C)C(=O)N[C@@H](Cc1ccc(O)cc1)C(=O)NCCCCC1CCN(CC(=O)N2c3ccccc3NC(=O)c3ccccc32)CC1
710 | 97 | 1.7 | 162 | 19 | 955 | 12 | 29.5 | 20 | CC(=O)N[C@@H](CCCNC(=N)N)C(=O)N[C@@H](CCCNC(=N)N)C(=O)NCCCCC1CCN(CC(=O)N2c3ccccc3NC(=O)c3ccccc32)CC1
720 | 43 | 1.82 | 74.1 | 5.9 | 1620 | 17 | 10.7 | 30.2 | CC(=O)N[C@@H](CCCCN)C(=O)N[C@@H](Cc1ccc(O)cc1)C(=O)NCCCCC1CCN(CC(=O)N2c3ccccc3NC(=O)c3ccccc32)CC1
